Results reported in ChEMBL document CHEMBL5252634, “Design, synthesis and in vitro cytotoxicity evaluation of indolo-pyrazoles grafted with thiazolidinone as tubulin polymerization inhibitors” (RSC Med Chem, 2023).
The source made the active and inactive calls. No cut-off for these calls is given here.

Key:
PC-3 = test: Cytotoxicity against multidrug resistance human PC-3 cells assessed as cell growth inhibition; assay type: functional, cell-based
SK-OV-3 = test: Cytotoxicity against multidrug resistance human SK-OV-3 cells assessed as cell growth inhibition; assay type: functional, cell-based
[1] = Cytotoxicity against multidrug resistance human U87 cells assessed as cell growth inhibition; assay type: functional, cell-based, U-87MG ATCC; conditions: U-87 MG
HCT-15 [2] = test: Cytotoxicity against human HCT-15 cells assessed as reduction in cell viability incubated for 4 hrs by MTT assay; assay type: functional, cell-based; conditions: HCT-15, 4 h
HCT-15 [3] = test: Cytotoxicity against human HCT-15 cells assessed as reduction in cell viability; assay type: functional, cell-based
Tubulin [4] = test: Inhibition of tubulin polymerization (unknown origin); assay type: cell-based, Homo sapiens
[5] = Selectivity index, ratio of IC50 for cytotoxicity against human BEAS-2B cells to IC50 for cytotoxicity against human HCT-116 cells; assay type: functional
SK-MEL-28 [6] = test: Induction of apoptosis in human SK-MEL-28 cells assessed as change in cell shape at 1.73 to 6.92 uM after 48 hrs by phase contrast microscopic analysis; assay type: functional, cell-based; conditions: dose 1.73-6.92 µM
Outline: (§1)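 SK-MEL-28 cells plated at 1×10^6 cells/mL, allowed to adhere overnight, then exposed to several concentrations for 48 h. Bright-field imaging at 20X to score cell shrinkage, deformation and viable cell number.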

HCT-116 = test: Cytotoxicity against human HCT-116 cells assessed as reduction in cell viability measured after 48 hrs by MTT assay; assay type: functional, cell-based; conditions: HCT-116, 48 h
Outline: (§2)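 Cells kept in medium with 10% FBS and 1% antibiotic–antimycotic at 37 °C, 5% CO2. Seeded at 3000–4000 cells/well, grown overnight, then given fresh medium with a range of concentrations (diluted from 10 mM DMSO stocks) for 48 h. MTT (0.5 mg/mL) added for 3–4 h at 37 °C. Formazan dissolved in DMSO and absorbance read at 570 nm.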

Tubulin [7] = test: Inhibition of tubulin polymerization (unknown origin) at 1.73 to 6.92 uM measured after 1 hr; assay type: protein-complex assay, Homo sapiens
Outline: (§3)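 Fluorescence-based tubulin polymerization kit: tubulin, GTP and tubulin glycerol buffer mixed and added to compound (from 10x stocks), enhancer and inhibitor reference standards, and blanks in a plate prewarmed to 37 °C. Read kinetically for 1 h at ex 360/em 450 nm.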

SK-MEL-28 [8] = test: Induction of apoptosis in human SK-MEL-28 cells assessed as increase in ROS level incubated for 48 hrs by DCFDA staining based fluorescence microscopic assay; assay type: functional, cell-based; conditions: dose 1.73-6.92 µM
Outline: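 SK-MEL-28 seeded at 1×10^6 cells/well and treated at several concentrations for 48 h at 37 °C. DCFDA (10 µM) loaded for 30 min at 37 °C, excess washed off with PBS, and green DCF fluorescence imaged (ex 498/em 530 nm), 20X.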

[9] = Selectivity index, ratio of IC50 for cytotoxicity against human BEAS-2B cells to IC50 for cytotoxicity against human SK-MEL-28 cells; assay type: functional
SK-MEL-28 [10] = test: Induction of cell cycle arrest in human SK-MEL-28 cells assessed as accumulation of cells at G0/G1 phase at 1.73 uM incubated for 48 hrs by flow cytometry (reference value: 79.59%); assay type: functional
Tubulin (Homo sapiens) = Tubulin (Homo sapiens) (UniProt P68371+Q9H4B7+P0DPH7+P68366+Q13509+Q71U36+P04350+Q3ZCM7+P07437+P68363+Q9BQE3+Q6PEY2+Q13885+Q9BVA1+Q9BUF5); test: Inhibition of tubulin polymerization (unknown origin) at 1.73 to 6.92 uM measured after 1 hr relative to control; assay type: protein-complex assay; conditions: dose 1.73-6.92 µM; outline: as §3
SK-MEL-28 [11] = test: Cytotoxicity against human SK-MEL-28 cells assessed as reduction in cell viability measured after 48 hrs by MTT assay; assay type: functional, cell-based; conditions: SK-MEL-28, 48 h; outline: as §2
SK-MEL-28 [12] = test: Induction of cell cycle arrest in human SK-MEL-28 cells assessed as accumulation of cells at G0/G1 phase at 6.92 uM incubated for 48 hrs by flow cytometry (reference value: 79.59%); assay type: functional
SK-MEL-28 [13] = test: Induction of apoptosis in human SK-MEL-28 cells assessed as increase in red fluorescence at 1.73 to 6.92 uM incubated for 48 hrs by AO/EB staining based fluorescence microscopy; assay type: functional, cell-based; conditions: dose 1.73-6.92 µM
Outline: (§4)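 SK-MEL-28 plated at 1×10^6 cells/mL and treated at several concentrations for 48 h. Acridine orange and ethidium bromide added at 10 µg/ml, and cells imaged at once by fluorescence microscopy (ex 488/em 550 nm), 20X.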

SK-MEL-28 [14] = test: Induction of apoptosis in human SK-MEL-28 cells assessed as budding nucleus at 1.73 to 6.92 uM incubated for 48 hrs by DAPI staining based fluorescence microscopy; assay type: functional, cell-based; conditions: dose 1.73-6.92 µM
Outline: (§5)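 SK-MEL-28 exposed 48 h, then PBS-washed, fixed in 4% paraformaldehyde, permeabilized with 0.1% Triton X for 15 min and stained with 10 µg/mL DAPI. Nuclei viewed by fluorescence (ex 359/em 461 nm), 20X, with untreated controls.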

A549 = test: Cytotoxicity against human A549 cells assessed as reduction in cell viability measured after 48 hrs by MTT assay; assay type: functional, cell-based; conditions: A549, 48 h; outline: as §2
SK-MEL-28 [15] = test: Induction of cell cycle arrest in human SK-MEL-28 cells assessed as accumulation of cells at S phase at 1.73 uM incubated for 48 hrs by flow cytometry (reference value: 6.34%); assay type: functional
SK-MEL-28 [16] = test: Induction of apoptosis in human SK-MEL-28 cells assessed as blebbing nucleus at 1.73 to 6.92 uM incubated for 48 hrs by DAPI staining based fluorescence microscopy; assay type: functional, cell-based; conditions: dose 1.73-6.92 µM; outline: as §5
SK-MEL-28 [17] = test: Induction of cell cycle arrest in human SK-MEL-28 cells assessed as accumulation of cells at G2/M phase at 6.92 uM incubated for 48 hrs by flow cytometry (reference value: 13.14%); assay type: functional
SK-MEL-28 [18] = test: Induction of cell cycle arrest in human SK-MEL-28 cells assessed as accumulation of cells at G2/M phase at 1.73 uM incubated for 48 hrs by flow cytometry (reference value: 13.14%); assay type: functional
SK-MEL-28 [19] = test: Induction of apoptosis in human SK-MEL-28 cells assessed as cellular shrinkage at 1.73 to 6.92 uM after 48 hrs by phase contrast microscopic analysis; assay type: functional, cell-based; conditions: dose 1.73-6.92 µM; outline: as §1
SK-MEL-28 [20] = test: Induction of cell cycle arrest in human SK-MEL-28 cells assessed as accumulation of cells at S phase at 3.46 uM incubated for 48 hrs by flow cytometry (reference value: 6.34%); assay type: functional
SK-MEL-28 [21] = test: Induction of apoptosis in human SK-MEL-28 cells assessed as nuclear condensation at 1.73 to 6.92 uM incubated for 48 hrs by DAPI staining based fluorescence microscopy; assay type: functional, cell-based; conditions: dose 1.73-6.92 µM; outline: as §5
SK-MEL-28 [22] = test: Induction of cell cycle arrest in human SK-MEL-28 cells assessed as accumulation of cells at G2/M phase at 3.46 uM incubated for 48 hrs by flow cytometry (reference value: 13.14%); assay type: functional
SK-MEL-28 [23] = test: Induction of cell cycle arrest in human SK-MEL-28 cells assessed as accumulation of cells at G0/G1 phase at 3.46 uM incubated for 48 hrs by flow cytometry (reference value: 79.59%); assay type: functional
SK-MEL-28 [24] = test: Induction of apoptosis in human SK-MEL-28 cells assessed as morphological changes measured after 48 hrs by AO/EB staining based microscopic analysis; assay type: functional, cell-based; conditions: dose 1.73-6.92 µM; outline: as §4
SK-MEL-28 [25] = test: Induction of apoptosis in human SK-MEL-28 cells assessed as early apoptotic cells measured after 48 hrs by annexin-V-FITC/PI double staining based flow cytometric analysis; assay type: functional, cell-based; conditions: dose 1.73-6.92 µM
Outline: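 1×10^6 SK-MEL-28 cells treated at various concentrations for 48 h. Cells trypsinized with supernatant retained and washed twice in ice-cold PBS. Stained with annexin V-FITC and PI in binding buffer for 15 min at room temperature in the dark, kept on ice, and analysed by flow cytometry.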

SK-MEL-28 [26] = test: Induction of apoptosis in human SK-MEL-28 cells assessed as cell membrane disruption at 1.73 to 6.92 uM incubated for 48 hrs by AO/EB staining based fluorescence microscopy; assay type: functional; conditions: dose 1.73-6.92 µM; outline: as §4
SK-MEL-28 [27] = test: Induction of apoptosis in human SK-MEL-28 cells assessed as apoptotic body formation at 1.73 to 6.92 uM incubated for 48 hrs by AO/EB staining based fluorescence microscopy; assay type: functional, cell-based; conditions: dose 1.73-6.92 µM; outline: as §4
SK-MEL-28 [28] = test: Potency index, ratio of sunitinib IC50 to test compound IC50 for cytotoxicity against human SK-MEL-28 cells assessed as reduction in cell viability measured after 48 hrs by MTT assay; assay type: functional
[29] = Selectivity index, ratio of IC50 for cytotoxicity against human BEAS-2B cells to IC50 for cytotoxicity against mouse B16-F10 cells; assay type: functional
[30] = Cytotoxicity against human BEAS-2B cells assessed as reduction in cell viability measured after 48 hrs by MTT assay; assay type: toxicity, cell-based; outline: as §2
SK-MEL-28 [31] = test: Induction of apoptosis in human SK-MEL-28 cells assessed as nucleus fragmentation at 1.73 to 6.92 uM incubated for 48 hrs by DAPI staining based fluorescence microscopy; assay type: functional, cell-based; conditions: dose 1.73-6.92 µM; outline: as §5
[32] = Selectivity index, ratio of IC50 for cytotoxicity against human BEAS-2B cells to IC50 for cytotoxicity against human A549 cells; assay type: functional
SK-MEL-28 [33] = test: Induction of cell cycle arrest in human SK-MEL-28 cells assessed as accumulation of cells at S phase at 6.92 uM incubated for 48 hrs by flow cytometry (reference value: 6.34%); assay type: functional
SK-MEL-28 [34] = test: Induction of apoptosis in human SK-MEL-28 cells assessed as reduction in live cells at 1.73 to 6.92 uM after 48 hrs by phase contrast microscopic analysis; assay type: functional, cell-based; conditions: dose 1.73-6.92 µM; outline: as §1
SK-MEL-28 [35] = test: Induction of apoptosis in human SK-MEL-28 cells assessed as horseshoe-shaped nucleus at 1.73 to 6.92 uM incubated for 48 hrs by DAPI staining based fluorescence microscopy; assay type: functional, cell-based; conditions: dose 1.73-6.92 µM; outline: as §5
B16-F10 = test: Cytotoxicity against mouse B16-F10 cells assessed as reduction in cell viability measured after 48 hrs by MTT assay; assay type: functional, cell-based; conditions: B16-F10, 48 h; outline: as §2
HeLa = test: Cytotoxicity against human HeLa cells assessed as reduction in cell viability; assay type: functional, cell-based

O=C(Nc1ccncc1)C(=O)c1cn(Cc2ccc(Cl)cc2)c2ccccc12 [INDIBULIN]
IC50 (PC-3): 0.064 µM | IC50 (SK-OV-3): 0.036 µM | IC50 [1]: 0.077 µM

COc1ccc(CC/N=C2/NC(=O)/C(=C\c3c[nH]c4ccc(Br)cc34)S2)cc1
IC50 (HCT-15 [2]): 0.92 µM | IC50 (HCT-15 [3]): 0.92 µM

CCOc1ccc(-c2n[nH]cc2-c2cc(OC)c(OC)c(OC)c2)cc1
IC50 (Tubulin [4]): 0.35 µM

O=C1CS/C(=N\c2cc(-c3c[nH]c4ccccc34)nn2-c2cccc(Cl)c2)N1
Ratio IC50 [5]: 1.76 | Activity (SK-MEL-28 [6]): Active | IC50 (HCT-116): 9.02 µM | IC50 (Tubulin [7]): < 1.73 µM | Activity (SK-MEL-28 [8]): Dose-Dependent Effect | Ratio IC50 [9]: 4.59 | Activity (SK-MEL-28 [10]): 77.35% | inhibition (Tubulin (Homo sapiens)): 60% | IC50 (SK-MEL-28 [11]): 3.46 µM | Activity (SK-MEL-28 [12]): 77.01% | Activity (SK-MEL-28 [13]): Active | Activity (SK-MEL-28 [14]): Active | IC50 (A549): 11.5 µM | Activity (SK-MEL-28 [15]): 6.73% | Activity (SK-MEL-28 [16]): Active | Activity (SK-MEL-28 [17]): 16.39% | Activity (SK-MEL-28 [18]): 14.31% | Activity (SK-MEL-28 [19]): Active | Activity (SK-MEL-28 [20]): 6.73% | Activity (SK-MEL-28 [21]): Active | Activity (SK-MEL-28 [22]): 16.11% | Activity (SK-MEL-28 [23]): 77.33% | Activity (SK-MEL-28 [24]): Dose-Dependent Effect | Activity (SK-MEL-28 [25]): Dose-Dependent Effect | Activity (SK-MEL-28 [26]): Active | Activity (SK-MEL-28 [27]): Active | Ratio IC50 (SK-MEL-28 [28]): 1.5 | Ratio IC50 [29]: 1.47 | IC50 at 48 h [30]: 15.9 µM | Activity (SK-MEL-28 [31]): Active | Ratio IC50 [32]: 1.38 | Activity (SK-MEL-28 [33]): 5.7% | Activity (SK-MEL-28 [34]): Active | Activity (SK-MEL-28 [35]): Active | IC50 (B16-F10): 10.8 µM

COc1cc(NC(=O)/C=C/c2cc(-c3cc(OC)c(OC)c(OC)c3)n[nH]2)cc(OC)c1OC
IC50 (HeLa): 0.4 µM
